Test results: ChEMBL document CHEMBL4732036, “Phenyl bioisosteres in medicinal chemistry: discovery of novel gamma-secretase modulators as a potential treatment for Alzheimer''s disease” (RSC Med Chem, 2021)
≈ marks a conversion by molar mass, not a printed value. Each block holds one compound with its values, some of them ahead of it.

Experiments:
[1] = Distribution coefficient between 1-octanol and phosphate buffer, logD of the compound after 24 hrs by shake flask assay; assay type: physicochemical; conditions: 1-octanol/phosphate buffer
In short: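 CAMDIS high-throughput shake-flask method. PVDF membranes impregnated with 1-octanol are dipped in 25 mM phosphate buffer, pH 7.4, containing the compound, then shaken 24 h at 23 °C. Remaining aqueous concentration measured by LC/MS. logD calculated from the aqueous concentration with and without octanol impregnation, and the phase ratio.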

Gamma-secretase = experiment: Modulatory activity of gamma secretase in human H4 cells overexpressing human APP695 K595N/M596L mutant assessed as decrease in amyloidbeta42 levels at 24 hrs by Alphalisa method; assay type: cell-based
In short: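 H4 neuroglioma cells stably expressing APP695 Swedish mutant, in IMDM with 10% FCS and […] hygromycin B, at 37 °C, 5% CO2. Compounds added 3-4 h after plating and incubated 24 h, typically 4 µM down to 0.0013 µM in half-log steps (8 points), final Me2SO 0.4%. Secreted Aβ in supernatant quantified by AlphaLisa (3 h antibody mix, then donor beads 30 min, RT). IC50 by nonlinear regression.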

[2] = Solubility of compound in PBS buffer at pH 6.5 incubated for over night by HPLC-UV based LYSA assay; assay type: physicochemical
In short: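 Duplicate samples from 10 mM DMSO stocks. DMSO evaporated, residue dissolved in 0.05 M phosphate buffer, pH 6.5, stirred 1 h, shaken 2 h, left overnight, then filtered. Filtrate and its 1/10 dilution measured by direct UV or HPLC-UV against a four-point calibration curve.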

Structure (SMILES): Cc1nnc(C23CC(Nc4nc5n(n4)CCCN5c4cccc(Cl)c4)(C2)C3)o1
- logD at 24 h [1]: 2.4
- IC50 (Gamma-secretase): 777 nM
- solubility at 12 h [2]: 167 µg/mL (≈ 420 µM)

Structure (SMILES): Cc1nnc(-c2ccc(Nc3nc4n(n3)CCCN4c3ccc(OC(F)(F)F)cc3)cc2)o1
- logD at 24 h [1]: > 4
- IC50 (Gamma-secretase): 227 nM
- solubility at 12 h [2]: < 0.1 µg/mL

Structure (SMILES): Cc1nnc(N2CC3CCC(C2)C3Nc2nc3n(n2)CCCN3c2cccc(Cl)c2)o1 (centres undefined)
- logD at 24 h [1]: 2.7
- IC50 (Gamma-secretase): 34 nM
- solubility at 12 h [2]: 233 µg/mL (≈ 528 µM)

Structure (SMILES): Cc1nnc(C23CCC(Nc4nc5n(n4)CCCN5c4cccc(Cl)c4)(CC2)CC3)o1
- logD at 24 h [1]: 3.1
- IC50 (Gamma-secretase): 114 nM
- solubility at 12 h [2]: 132 µg/mL (≈ 300 µM)

Structure (SMILES): Cc1nnc(C23CCC(Nc4nc5n(n4)CCCN5c4ccc(OC(F)(F)F)cc4)(CC2)CC3)o1
- logD at 24 h [1]: 3.7
- IC50 (Gamma-secretase): 21 nM
- solubility at 12 h [2]: 0.4 µg/mL (≈ 0.817 µM)

Structure (SMILES): Cc1nnc(-c2ccc(Nc3nc(Oc4cccc(Cl)c4)n(C(C)C)n3)cc2)o1
- logD at 24 h [1]: > 4
- IC50 (Gamma-secretase): 510 nM
- solubility at 12 h [2]: < 0.1 µg/mL

Structure (SMILES): Cc1cc(N2CC3CCC(C2)C3Nc2nc3n(n2)CCCC[C@H]3c2ccc(F)c(F)c2F)ncn1 (some centres undefined)
- logD at 24 h [1]: 3.4
- IC50 (Gamma-secretase): 17 nM
- solubility at 12 h [2]: 7 µg/mL (≈ 14.5 µM)

Structure (SMILES): Cc1nnc(C23CC(Nc4nc(Oc5cccc(Cl)c5)n(C(C)C)n4)(C2)C3)o1
- logD at 24 h [1]: 4.1
- IC50 (Gamma-secretase): 214 nM
- solubility at 12 h [2]: 88 µg/mL (≈ 220 µM)

Structure (SMILES): Cc1nnc(N2CC3CCC(C2)C3Nc2nc3n(n2)CCCN3c2ccc(OC(F)(F)F)cc2)o1 (centres undefined)
- logD at 24 h [1]: 3.5
- IC50 (Gamma-secretase): 46 nM
- solubility at 12 h [2]: 106 µg/mL (≈ 216 µM)

Structure (SMILES): Cc1nnc(C23CC(Nc4nc(Cc5ccc(Cl)cc5)cc(C(C)(C)O)n4)(C2)C3)o1
- logD at 24 h [1]: 4
- IC50 (Gamma-secretase): 520 nM
- solubility at 12 h [2]: 11 µg/mL (≈ 25.8 µM)

Structure (SMILES): Cc1nnc(C23CCC(Nc4nc(Oc5cccc(Cl)c5)n(C(C)C)n4)(CC2)CC3)o1
- logD at 24 h [1]: 4.1
- IC50 (Gamma-secretase): 118 nM
- solubility at 12 h [2]: 15 µg/mL (≈ 33.9 µM)

Results, then the compound that gave them:

- logD at 24 h [1]: 3.8
- IC50 (Gamma-secretase): 11 nM
- solubility at 12 h [2]: 1 µg/mL (≈ 2.27 µM)
Structure (SMILES): Cc1cc(C23CC(Nc4nc5n(n4)CCCC[C@H]5c4ccc(F)c(F)c4F)(C2)C3)ncn1

- logD at 24 h [1]: 4
- IC50 (Gamma-secretase): 38 nM
- solubility at 12 h [2]: 18 µg/mL (≈ 38.4 µM)
Structure (SMILES): Cc1nnc(N2CC3CCC(C2)C3Nc2nc(Cc3ccc(Cl)cc3)cc(C(C)(C)O)n2)o1 (centres undefined)

- logD at 24 h [1]: > 4
- IC50 (Gamma-secretase): 478 nM
- solubility at 12 h [2]: < 0.1 µg/mL
Structure (SMILES): Cc1nnc(-c2ccc(Nc3nc(Cc4ccc(Cl)cc4)cc(C(C)(C)O)n3)cc2)o1

- logD at 24 h [1]: > 4
- IC50 (Gamma-secretase): 146 nM
- solubility at 12 h [2]: < 0.1 µg/mL
Structure (SMILES): Cc1nnc(C23CCC(Nc4nc(Cc5ccc(Cl)cc5)cc(C(C)(C)O)n4)(CC2)CC3)o1

- logD at 24 h [1]: 2.8
- IC50 (Gamma-secretase): 587 nM
- solubility at 12 h [2]: 3.2 µg/mL (≈ 7.15 µM)
Structure (SMILES): Cc1nnc(C23CC(Nc4nc5n(n4)CCCN5c4ccc(OC(F)(F)F)cc4)(C2)C3)o1

- logD at 24 h [1]: 3.2
- IC50 (Gamma-secretase): 95 nM
- solubility at 12 h [2]: < 0.1 µg/mL
Structure (SMILES): Cc1nnc(-c2ccc(Nc3nc4n(n3)CCCN4c3cccc(Cl)c3)cc2)o1

- logD at 24 h [1]: 3.6
- IC50 (Gamma-secretase): 42 nM
- solubility at 12 h [2]: 104 µg/mL (≈ 234 µM)
Structure (SMILES): Cc1nnc(N2CC3CCC(C2)C3Nc2nc(Oc3cccc(Cl)c3)n(C(C)C)n2)o1 (centres undefined)
